Source: ChEMBL document CHEMBL1811845, “Modulation of GABAA-receptors by honokiol and derivatives: subtype selectivity and structure-activity relationship” (J Med Chem, 2011)

Key:
Oocyte = test: Modulation of GABA alpha1beta2gamma2s receptor expressed in Xenopus laevis oocytes assessed as potentiation of GABA-induced chloride current at holding potential -70 mV at 300 nM by two-microelectrode voltage clamp technique relative to GABA; type: cell-based
How it was run: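 Xenopus oocytes were injected with α1, β2 and γ2s cRNAs mixed 1:1:10 and stored at +18 °C in ND96 at pH 7.4. Chloride current was recorded by two-electrode voltage clamp at -70 mV and ambient temperature. Compound was co-applied with GABA at 3–7% of maximal current, set for each oocyte. Enhancement was calculated as (I(GABA+compound)/IGABA) − 1 with matched DMSO.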

[1] = molecular target: T1, Gamma-aminobutyric acid receptor subunit alpha-2/beta-2 (Homo sapiens, UniProt P47869+P47870); test: Modulation of GABA Aalpha2beta2 receptor expressed in Xenopus laevis oocytes assessed as potentiation of GABA-induced chloride current at holding potential -70 mV by two-microelectrode voltage clamp technique; type: cell-based, Oocyte
T1 sequence (P47870 whole entry): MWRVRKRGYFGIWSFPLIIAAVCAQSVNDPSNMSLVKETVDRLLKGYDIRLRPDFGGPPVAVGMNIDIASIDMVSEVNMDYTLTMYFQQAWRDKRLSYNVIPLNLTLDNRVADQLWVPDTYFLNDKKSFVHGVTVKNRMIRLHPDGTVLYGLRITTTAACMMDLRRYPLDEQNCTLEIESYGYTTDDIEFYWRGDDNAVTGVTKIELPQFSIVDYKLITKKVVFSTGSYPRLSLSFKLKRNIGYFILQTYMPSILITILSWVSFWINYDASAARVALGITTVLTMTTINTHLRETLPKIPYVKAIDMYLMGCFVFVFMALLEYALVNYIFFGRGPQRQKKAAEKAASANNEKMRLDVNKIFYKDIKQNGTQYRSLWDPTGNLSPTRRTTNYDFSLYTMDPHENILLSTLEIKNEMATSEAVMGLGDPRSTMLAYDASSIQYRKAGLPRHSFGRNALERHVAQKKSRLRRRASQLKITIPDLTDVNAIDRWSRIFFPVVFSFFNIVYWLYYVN
T1 sequence (P47869 whole entry): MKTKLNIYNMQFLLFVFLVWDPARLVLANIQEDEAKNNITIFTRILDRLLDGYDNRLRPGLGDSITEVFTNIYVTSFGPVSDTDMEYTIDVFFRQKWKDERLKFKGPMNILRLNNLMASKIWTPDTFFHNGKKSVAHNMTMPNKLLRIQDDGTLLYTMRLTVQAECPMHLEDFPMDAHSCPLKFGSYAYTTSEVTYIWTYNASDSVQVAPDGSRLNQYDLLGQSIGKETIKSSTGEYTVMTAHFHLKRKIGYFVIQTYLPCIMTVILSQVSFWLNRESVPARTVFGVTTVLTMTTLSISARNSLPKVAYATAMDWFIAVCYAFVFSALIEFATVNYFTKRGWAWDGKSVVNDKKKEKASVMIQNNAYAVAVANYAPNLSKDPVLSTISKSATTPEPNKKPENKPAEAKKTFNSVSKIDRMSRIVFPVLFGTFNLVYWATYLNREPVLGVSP
How it was run: (§1)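 Stage V–VI Xenopus oocytes, defolliculated with 2 mg/mL collagenase, injected with α(1, 2, 3 or 5) and β2 cRNAs mixed 1:1, then kept at 18 °C in ND96 (pH 7.4). Enhancement = I(GABA+compound)/IGABA − 1. Curves were Hill-fitted for EC50. Bath DMSO was at most 0.3%, matched in controls.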

[2] = molecular target: T2, GABA-A receptor; GABA-A site (alpha1/beta2 interface) (Homo sapiens) (UniProt P14867+P47870); test: Modulation of GABA Aalpha1beta2 receptor expressed in Xenopus laevis oocytes assessed as potentiation of GABA-induced chloride current at holding potential -70 mV at 30 uM by two-microelectrode voltage clamp technique relative to GABA; type: cell-based; conditions: Oocyte
How it was run: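 Single-concentration screen at 30 μM on α1β2 receptors (cRNA 1:1) in Xenopus oocytes. Enhancement was (I(GABA+compound)/IGABA)−1. DMSO was matched in control and test solutions, maximum 0.3% in the bath.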

[3] = molecular target: T3, Gamma-aminobutyric acid receptor subunit alpha-5/beta-2 (Homo sapiens, UniProt P31644+P47870); test: Modulation of GABA Aalpha5beta2 receptor expressed in Xenopus laevis oocytes assessed as potentiation of GABA-induced chloride current at holding potential -70 mV by two-microelectrode voltage clamp technique; type: cell-based, Oocyte; how it was run: as §1
T3 sequence (P47870 whole entry): T1 sequence (P47870 whole entry)
T3 sequence (P31644 whole entry): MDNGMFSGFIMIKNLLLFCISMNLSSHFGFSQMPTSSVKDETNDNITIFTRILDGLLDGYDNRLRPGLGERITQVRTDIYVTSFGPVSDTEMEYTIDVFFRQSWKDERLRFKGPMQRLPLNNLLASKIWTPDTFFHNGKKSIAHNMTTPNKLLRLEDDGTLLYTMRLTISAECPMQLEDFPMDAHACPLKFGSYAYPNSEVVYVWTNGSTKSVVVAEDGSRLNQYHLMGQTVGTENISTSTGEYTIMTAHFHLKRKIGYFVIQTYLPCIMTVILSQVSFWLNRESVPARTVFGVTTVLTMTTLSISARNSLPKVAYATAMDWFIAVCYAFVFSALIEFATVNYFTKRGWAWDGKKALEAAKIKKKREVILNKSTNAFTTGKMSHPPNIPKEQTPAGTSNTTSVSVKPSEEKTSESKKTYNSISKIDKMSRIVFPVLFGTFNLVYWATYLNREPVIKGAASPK

[4] = Octanol-water partition coefficient, log P of the compound; type: physicochemical; conditions: read-out: logP
[5] = molecular target: T4, Gamma-aminobutyric acid receptor subunit alpha-3/ beta-2 (Homo sapiens, UniProt P34903+P47870); test: Modulation of GABA Aalpha3beta2 receptor expressed in Xenopus laevis oocytes assessed as potentiation of GABA-induced chloride current at holding potential -70 mV by two-microelectrode voltage clamp technique; type: cell-based, Oocyte; how it was run: as §1
T4 sequence (P47870 whole entry): T1 sequence (P47870 whole entry)
T4 sequence (P34903 whole entry): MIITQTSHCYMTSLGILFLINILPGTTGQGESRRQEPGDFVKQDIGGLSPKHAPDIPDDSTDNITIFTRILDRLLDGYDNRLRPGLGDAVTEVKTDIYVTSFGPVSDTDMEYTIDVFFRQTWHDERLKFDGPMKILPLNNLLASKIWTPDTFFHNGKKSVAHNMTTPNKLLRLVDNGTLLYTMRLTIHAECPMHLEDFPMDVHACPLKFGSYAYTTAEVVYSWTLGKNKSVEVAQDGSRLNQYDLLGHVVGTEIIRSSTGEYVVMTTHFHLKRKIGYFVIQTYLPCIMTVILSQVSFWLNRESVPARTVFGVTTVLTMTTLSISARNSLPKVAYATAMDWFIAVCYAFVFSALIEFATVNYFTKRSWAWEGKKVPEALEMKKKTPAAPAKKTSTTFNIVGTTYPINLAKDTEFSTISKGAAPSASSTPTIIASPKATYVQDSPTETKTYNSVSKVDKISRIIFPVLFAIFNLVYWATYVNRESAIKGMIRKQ

[6] = molecular target: Gamma-aminobutyric acid receptor subunit alpha-2/beta-2 (Homo sapiens) (UniProt P47870+P47869); test: Modulation of GABA Aalpha2beta2 receptor expressed in Xenopus laevis oocytes assessed as potentiation of GABA-induced chloride current at holding potential -70 mV by two-microelectrode voltage clamp technique relative to GABA; type: cell-based; conditions: Oocyte
How it was run: (§2)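 Oocytes were injected with α1, α2, α3 or α5 plus β2 cRNA at a 1:1 ratio and stored at 18 °C in ND96, pH 7.4. Enhancement was (I(GABA+compound)/IGABA)−1, and concentration-response data were Hill-fitted for EC50 and nH. Matched DMSO was ≤0.3%.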

[7] = molecular target: T5, GABA-A receptor; GABA-A site (alpha1/beta2 interface) (Homo sapiens, UniProt P14867+P47870); test: Modulation of GABA Aalpha1beta2 receptor expressed in Xenopus laevis oocytes assessed as potentiation of GABA-induced chloride current at holding potential -70 mV by two-microelectrode voltage clamp technique; type: cell-based, Oocyte; how it was run: as §1
T5 sequence (P14867 whole entry): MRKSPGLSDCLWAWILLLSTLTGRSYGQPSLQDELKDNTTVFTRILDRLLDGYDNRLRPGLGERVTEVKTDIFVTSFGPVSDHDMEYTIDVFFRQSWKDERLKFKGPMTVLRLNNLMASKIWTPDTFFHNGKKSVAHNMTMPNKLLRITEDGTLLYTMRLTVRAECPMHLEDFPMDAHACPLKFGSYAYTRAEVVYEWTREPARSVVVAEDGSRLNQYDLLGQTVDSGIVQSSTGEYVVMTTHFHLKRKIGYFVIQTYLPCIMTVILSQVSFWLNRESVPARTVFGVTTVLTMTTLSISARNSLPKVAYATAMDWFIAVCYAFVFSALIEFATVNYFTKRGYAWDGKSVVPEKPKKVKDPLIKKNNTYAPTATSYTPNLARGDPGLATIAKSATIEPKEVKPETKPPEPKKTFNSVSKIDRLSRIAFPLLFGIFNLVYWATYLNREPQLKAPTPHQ
T5 sequence (P47870 whole entry): T1 sequence (P47870 whole entry)

[8] = molecular target: T2, GABA-A receptor; GABA-A site (alpha1/beta2 interface) (Homo sapiens); test: Modulation of GABA Aalpha1beta2 receptor expressed in Xenopus laevis oocytes assessed as potentiation of GABA-induced chloride current at holding potential -70 mV by two-microelectrode voltage clamp technique relative to GABA; type: cell-based; conditions: Oocyte; how it was run: as §2
[9] = molecular target: Gamma-aminobutyric acid receptor subunit alpha-3/ beta-2 (Homo sapiens) (UniProt P47870+P34903); test: Modulation of GABA Aalpha3beta2 receptor expressed in Xenopus laevis oocytes assessed as potentiation of GABA-induced chloride current at holding potential -70 mV by two-microelectrode voltage clamp technique relative to GABA; type: cell-based; conditions: Oocyte; how it was run: as §2
[10] = molecular target: Gamma-aminobutyric acid receptor subunit alpha-5/beta-2 (Homo sapiens) (UniProt P47870+P31644); test: Modulation of GABA Aalpha5beta2 receptor expressed in Xenopus laevis oocytes assessed as potentiation of GABA-induced chloride current at holding potential -70 mV by two-microelectrode voltage clamp technique relative to GABA; type: cell-based; conditions: Oocyte; how it was run: as §2

SMILES	Activity (Oocyte)	EC50 [1]	Activity [2]	EC50 [3]	logP [4]	EC50 [5]	Smax [6]	EC50 [7]	Smax [8]	Smax [9]	Smax [10]
CN1C(=O)CN=C(c2ccccc2)c2cc(Cl)ccc21	104%										
CCCc1cc(N)c(O)c(-c2ccc(OC)c(CCC)c2)c1		3.2 µM	2020%	5.3 µM	5.38	8.4 µM	2980%	9.2 µM	2260%	2380%	1870%
C=CCc1cc(NC(C)=O)c(O)c(-c2ccc(OC)c(CC=C)c2)c1		7.9 µM	2630%	2.3 µM	4.75	9 µM	5200%	3.8 µM	2600%	3670%	1010%
